In paper PMC11628833 (Acta Pharmaceutica Sinica. B, 2024):

Experiments:
hTLR8 = biological target: T1, hTLR8 (Homo sapiens, UniProt Q9NR97); test: SEAP reporter assay in HEK-Blue hTLR8 cells; assay type: cell-based
T1 sequence (Q9NR97 27-1041): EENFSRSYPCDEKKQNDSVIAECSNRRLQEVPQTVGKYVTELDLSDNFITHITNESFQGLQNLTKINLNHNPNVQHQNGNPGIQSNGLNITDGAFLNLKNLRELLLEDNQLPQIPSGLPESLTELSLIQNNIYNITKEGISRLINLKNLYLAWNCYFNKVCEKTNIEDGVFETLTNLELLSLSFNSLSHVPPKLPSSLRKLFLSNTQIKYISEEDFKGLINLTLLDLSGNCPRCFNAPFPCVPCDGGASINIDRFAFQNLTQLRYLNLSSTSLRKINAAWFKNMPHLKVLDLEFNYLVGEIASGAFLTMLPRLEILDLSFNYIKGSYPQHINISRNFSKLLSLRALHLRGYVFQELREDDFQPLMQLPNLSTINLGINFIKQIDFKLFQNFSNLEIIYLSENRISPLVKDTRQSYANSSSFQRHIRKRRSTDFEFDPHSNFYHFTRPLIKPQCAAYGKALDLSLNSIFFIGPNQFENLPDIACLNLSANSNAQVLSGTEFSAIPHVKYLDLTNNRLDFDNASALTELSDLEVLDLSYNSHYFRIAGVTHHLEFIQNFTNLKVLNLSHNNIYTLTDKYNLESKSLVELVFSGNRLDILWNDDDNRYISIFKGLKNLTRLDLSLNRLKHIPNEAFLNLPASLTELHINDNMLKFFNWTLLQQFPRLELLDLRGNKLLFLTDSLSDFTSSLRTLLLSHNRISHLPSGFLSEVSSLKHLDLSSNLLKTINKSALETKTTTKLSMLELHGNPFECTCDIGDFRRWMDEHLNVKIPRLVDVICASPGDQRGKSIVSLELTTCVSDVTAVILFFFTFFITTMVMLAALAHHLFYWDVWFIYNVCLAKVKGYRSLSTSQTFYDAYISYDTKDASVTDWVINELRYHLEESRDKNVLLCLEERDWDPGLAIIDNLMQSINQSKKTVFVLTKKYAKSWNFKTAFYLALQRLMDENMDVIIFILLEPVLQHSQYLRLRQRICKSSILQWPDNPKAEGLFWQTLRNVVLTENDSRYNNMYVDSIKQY

human TLR7 = biological target: T2, human TLR7 (Homo sapiens, UniProt Q9NYK1); test: SEAP reporter assay in HEK-Blue hTLR7 cells; assay type: cell-based
T2 sequence (Q9NYK1 27-1049): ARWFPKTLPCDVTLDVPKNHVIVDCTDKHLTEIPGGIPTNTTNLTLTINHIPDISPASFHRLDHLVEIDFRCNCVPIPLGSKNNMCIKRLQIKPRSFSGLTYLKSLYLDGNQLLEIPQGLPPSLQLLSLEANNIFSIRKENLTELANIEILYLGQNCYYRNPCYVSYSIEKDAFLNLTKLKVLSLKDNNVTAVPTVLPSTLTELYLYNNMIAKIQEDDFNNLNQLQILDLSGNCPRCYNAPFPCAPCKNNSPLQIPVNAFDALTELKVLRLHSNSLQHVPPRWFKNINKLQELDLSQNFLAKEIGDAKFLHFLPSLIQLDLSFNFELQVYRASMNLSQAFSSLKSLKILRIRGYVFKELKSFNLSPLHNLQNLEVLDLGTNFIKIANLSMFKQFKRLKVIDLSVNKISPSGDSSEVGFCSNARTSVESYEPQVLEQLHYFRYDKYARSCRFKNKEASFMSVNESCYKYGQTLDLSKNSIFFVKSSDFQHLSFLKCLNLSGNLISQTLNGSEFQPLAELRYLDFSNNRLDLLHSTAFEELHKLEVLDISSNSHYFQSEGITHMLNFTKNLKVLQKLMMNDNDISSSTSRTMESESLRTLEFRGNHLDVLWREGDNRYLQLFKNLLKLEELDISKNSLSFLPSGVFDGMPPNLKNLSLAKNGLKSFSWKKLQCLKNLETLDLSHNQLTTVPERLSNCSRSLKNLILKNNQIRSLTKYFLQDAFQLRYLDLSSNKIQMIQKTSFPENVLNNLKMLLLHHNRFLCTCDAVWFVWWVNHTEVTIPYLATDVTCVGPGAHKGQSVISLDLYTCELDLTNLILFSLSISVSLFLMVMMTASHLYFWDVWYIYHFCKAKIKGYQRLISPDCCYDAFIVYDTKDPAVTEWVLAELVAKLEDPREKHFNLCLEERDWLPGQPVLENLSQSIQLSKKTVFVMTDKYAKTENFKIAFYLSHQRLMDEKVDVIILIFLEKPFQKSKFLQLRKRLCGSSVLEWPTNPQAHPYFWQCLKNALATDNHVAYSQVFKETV
How it was run: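 HEK-Blue hTLR7 cells (stable human TLR7 with SEAP reporter) were plated at 5 × 10^5 cells/mL in DMEM with 10% heat-inactivated FBS. They were treated with R848 and varying test compound concentrations at 37 °C for 20–24 h. Medium was mixed with QUANTI-Blue, incubated at 37 °C for about 30 min, and read at 620 nm. R848-only = 100% activation; untreated = 0%.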

IC50 (hTLR8): 0.13 ± 0.03 µM | IC50 (human TLR7): 0.79 ± 0.27 µM
SMILES: O=C(c1ccc(Cl)cc1)N1CCN(c2ccc([N+](=O)[O-])c3ncccc23)CC1 [Compound S1]
